ChEMBL document CHEMBL1149298, “Stereochemical studies of the monocyclic agouti-related protein (103-122) Arg-Phe-Phe residues: conversion of a melanocortin-4 receptor antagonist into an agonist and results in the discovery of a potent and selective melanocortin-1 agonist” (J Med Chem, 2004)

Legend:
[1] = target: Melanocortin receptor 3 (Mus musculus) (UniProt P33033); assay: Agonist activity at mouse MC3R expressed in HEK293 cells by beta-galactosidase assay at 100 uM relative to forskolin; type: functional, cell-based; details: filed as agonist
Chain of Melanocortin receptor 3 (Mus musculus) (P33033 whole entry): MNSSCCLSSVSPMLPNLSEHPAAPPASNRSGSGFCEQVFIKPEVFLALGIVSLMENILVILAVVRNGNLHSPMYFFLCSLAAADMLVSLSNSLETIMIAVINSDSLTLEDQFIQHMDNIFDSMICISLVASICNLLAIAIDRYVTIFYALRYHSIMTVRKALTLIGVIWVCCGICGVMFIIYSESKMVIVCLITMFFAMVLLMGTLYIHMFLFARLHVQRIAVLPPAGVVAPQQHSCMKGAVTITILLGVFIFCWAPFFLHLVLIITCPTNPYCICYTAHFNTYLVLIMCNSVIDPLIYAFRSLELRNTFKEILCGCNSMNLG

Melanocortin receptor 5 = Melanocortin receptor 5 (Mus musculus, UniProt P41149); assay: Agonist activity at mouse MC5R expressed in HEK293 cells by beta-galactosidase assay; type: functional, cell-based
Chain of Melanocortin receptor 5 (P41149 whole entry): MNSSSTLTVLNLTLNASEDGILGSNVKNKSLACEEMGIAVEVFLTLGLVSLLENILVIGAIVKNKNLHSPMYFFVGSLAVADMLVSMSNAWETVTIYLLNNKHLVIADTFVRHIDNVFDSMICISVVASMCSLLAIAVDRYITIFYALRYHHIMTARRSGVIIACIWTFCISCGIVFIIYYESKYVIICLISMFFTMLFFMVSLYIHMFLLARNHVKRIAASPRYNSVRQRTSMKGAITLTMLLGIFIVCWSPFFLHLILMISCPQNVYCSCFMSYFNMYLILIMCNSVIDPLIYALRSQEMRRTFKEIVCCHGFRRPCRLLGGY

Melanocortin receptor 4 [2] = target: T1, Melanocortin receptor 4 (Mus musculus, UniProt P56450); assay: Agonist activity at mouse MC4R expressed in HEK293 cells by beta-galactosidase assay; type: functional, cell-based
T1 sequence (P56450 whole entry): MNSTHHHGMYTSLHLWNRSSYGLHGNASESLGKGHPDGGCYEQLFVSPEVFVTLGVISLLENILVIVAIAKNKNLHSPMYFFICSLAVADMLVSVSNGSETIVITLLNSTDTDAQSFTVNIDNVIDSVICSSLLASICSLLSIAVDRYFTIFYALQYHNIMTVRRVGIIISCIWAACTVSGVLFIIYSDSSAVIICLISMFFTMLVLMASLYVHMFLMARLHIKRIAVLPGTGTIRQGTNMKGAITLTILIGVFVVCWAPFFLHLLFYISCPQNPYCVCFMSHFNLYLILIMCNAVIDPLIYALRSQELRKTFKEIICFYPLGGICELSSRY

[3] = target: Melanocyte-stimulating hormone receptor (Mus musculus, UniProt Q01727); assay: Agonist activity at mouse MC1R expressed in HEK293 cells by beta-galactosidase assay; type: functional, cell-based
Chain of Melanocyte-stimulating hormone receptor (Q01727 whole entry): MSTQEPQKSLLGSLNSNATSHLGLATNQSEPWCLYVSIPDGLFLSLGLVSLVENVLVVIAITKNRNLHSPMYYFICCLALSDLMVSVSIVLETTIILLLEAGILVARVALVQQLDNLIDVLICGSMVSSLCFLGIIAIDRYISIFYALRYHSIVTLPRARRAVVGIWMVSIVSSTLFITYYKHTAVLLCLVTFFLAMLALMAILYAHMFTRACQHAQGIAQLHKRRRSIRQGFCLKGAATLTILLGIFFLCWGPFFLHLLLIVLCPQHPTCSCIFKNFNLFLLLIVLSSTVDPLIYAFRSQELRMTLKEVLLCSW

Mus musculus [4] = organism: Mus musculus; assay: Selectivity for mouse MC1R over mouse MC5R
Melanocortin receptor 3 [5] = target: T2, Melanocortin receptor 3 (Mus musculus, UniProt P33033); assay: Agonist activity at mouse MC3R expressed in HEK293 cells by beta-galactosidase assay; type: functional, cell-based
T2 sequence (P33033 whole entry): as the sequence (P33033 whole entry) above

Mus musculus [6] = organism: Mus musculus; assay: Selectivity for mouse MC1R over mouse MC4R
Mus musculus [7] = organism: Mus musculus; assay: Selectivity for mouse MC1R over mouse MC3R
Melanocortin receptor 4 [8] = target: T1, Melanocortin receptor 4; assay: Displacement of MT2 from mouse MC4R expressed in HEK293 cells; type: cell-based
Summary of the method: (§1)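 Antagonism was measured in the same CRE/β-galactosidase assay in HEK-293 cells stably expressing the mouse receptor, as the dose-dependent competitive shift of MTII agonist response. pA2 was obtained by Schild analysis and converted to Ki. Values are means of duplicate wells from at least three independent experiments, ± SEM.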

Melanocortin receptor 3 [9] = target: T2, Melanocortin receptor 3; assay: Displacement of MT2 from mouse MC3R expressed in HEK293 cells; type: cell-based; summary of the method: as §1
[10] = target: Melanocortin receptor 4 (Mus musculus) (UniProt P56450); assay: Agonist activity at mouse MC4R expressed in HEK293 cells by beta-galactosidase assay at 100 uM relative to forskolin; type: functional, cell-based; details: filed as agonist
Chain of Melanocortin receptor 4 (Mus musculus) (P56450 whole entry): as the sequence (P56450 whole entry) above

Row | SMILES | Activity [1] | EC50 (Melanocortin receptor 5) | EC50 (Melanocortin receptor 4 [2]) | EC50 [3] | Selectivity ratio (Mus musculus [4]) | EC50 (Melanocortin receptor 3 [5]) | Selectivity ratio (Mus musculus [6]) | Selectivity ratio (Mus musculus [7]) | pA2 (Melanocortin receptor 4 [8]) | pA2 (Melanocortin receptor 3 [9]) | Activity [10]
1 | CC(C)C[C@H](NC(=O)[C@H](CCCCN)NC(=O)[C@H](CCCNC(=N)N)NC(=O)[C@H](C)NC(=O)[C@H](Cc1ccc(O)cc1)NC(=O)[C@@H]1CSSC[C@H](NC(=O)[C@H](Cc2ccc(O)cc2)NC(=O)[C@H](C)NC(=O)[C@@H](NC(=O)[C@H](C)NC(=O)[C@H](C)NC(=O)[C@@H]2CCCN2C(=O)[C@@H](N)CC(=O)O)[C@@H](C)O)C(=O)N[C@H](CCCNC(=N)N)C(=O)N[C@@H](Cc2ccccc2)C(=O)N[C@@H](Cc2ccccc2)C(=O)N[C@@H](CC(N)=O)C(=O)N[C@@H](C)C(=O)N[C@@H](Cc2ccccc2)C(=O)N1)C(=O)O | 70% | 18.3 µM (agonist) | 37.7 µM (agonist) | 6.33 µM (agonist) |  |  |  |  |  |  | 
2 | CC(C)C[C@H](NC(=O)[C@H](CCCCN)NC(=O)[C@H](CCCNC(=N)N)NC(=O)[C@H](C)NC(=O)[C@H](Cc1ccc(O)cc1)NC(=O)[C@@H]1CSSC[C@H](NC(=O)[C@H](Cc2ccc(O)cc2)NC(=O)[C@H](C)NC(=O)[C@@H](NC(=O)[C@H](C)NC(=O)[C@H](C)NC(=O)[C@@H]2CCCN2C(=O)[C@@H](N)CC(=O)O)[C@@H](C)O)C(=O)N[C@@H](CCCNC(=N)N)C(=O)N[C@H](Cc2ccccc2)C(=O)N[C@H](Cc2ccccc2)C(=O)N[C@@H](CC(N)=O)C(=O)N[C@@H](C)C(=O)N[C@@H](Cc2ccccc2)C(=O)N1)C(=O)O |  | 11.4 µM (agonist) | 6.24 µM (agonist) | 0.064 µM (agonist) | 180 | 63.3 µM (agonist) | 98 | 990 |  |  | 
3 | CC(C)C[C@H](NC(=O)[C@H](CCCCN)NC(=O)[C@H](CCCNC(=N)N)NC(=O)[C@H](C)NC(=O)[C@H](Cc1ccc(O)cc1)NC(=O)[C@@H]1CSSC[C@H](NC(=O)[C@H](Cc2ccc(O)cc2)NC(=O)[C@H](C)NC(=O)[C@@H](NC(=O)[C@H](C)NC(=O)[C@H](C)NC(=O)[C@@H]2CCCN2C(=O)[C@@H](N)CC(=O)O)[C@@H](C)O)C(=O)N[C@H](CCCNC(=N)N)C(=O)N[C@H](Cc2ccccc2)C(=O)N[C@H](Cc2ccccc2)C(=O)N[C@@H](CC(N)=O)C(=O)N[C@@H](C)C(=O)N[C@@H](Cc2ccccc2)C(=O)N1)C(=O)O |  | 13.2 µM (agonist) | 21.5 µM (agonist) | 3.75 µM (agonist) |  | 22.6 µM (agonist) |  |  |  |  | 
4 | CC(C)C[C@H](NC(=O)[C@H](CCCCN)NC(=O)[C@H](CCCNC(=N)N)NC(=O)[C@H](C)NC(=O)[C@H](Cc1ccc(O)cc1)NC(=O)[C@@H]1CSSC[C@H](NC(=O)[C@H](Cc2ccc(O)cc2)NC(=O)[C@H](C)NC(=O)[C@@H](NC(=O)[C@H](C)NC(=O)[C@H](C)NC(=O)[C@@H]2CCCN2C(=O)[C@@H](N)CC(=O)O)[C@@H](C)O)C(=O)N[C@H](CCCNC(=N)N)C(=O)N[C@@H](Cc2ccccc2)C(=O)N[C@H](Cc2ccccc2)C(=O)N[C@@H](CC(N)=O)C(=O)N[C@@H](C)C(=O)N[C@@H](Cc2ccccc2)C(=O)N1)C(=O)O | 70% | 19.8 µM (agonist) | 8.33 µM (agonist) | 5.27 µM (agonist) |  |  |  |  |  |  | 
5 | CC(C)C[C@H](NC(=O)[C@H](CCCCN)NC(=O)[C@H](CCCNC(=N)N)NC(=O)[C@H](C)NC(=O)[C@H](Cc1ccc(O)cc1)NC(=O)[C@@H]1CSSC[C@H](NC(=O)[C@H](Cc2ccc(O)cc2)NC(=O)[C@H](C)NC(=O)[C@@H](NC(=O)[C@H](C)NC(=O)[C@H](C)NC(=O)[C@@H]2CCCN2C(=O)[C@@H](N)CC(=O)O)[C@@H](C)O)C(=O)N[C@H](CCCNC(=N)N)C(=O)N[C@H](Cc2ccccc2)C(=O)N[C@@H](Cc2ccccc2)C(=O)N[C@@H](CC(N)=O)C(=O)N[C@@H](C)C(=O)N[C@@H](Cc2ccccc2)C(=O)N1)C(=O)O |  | 4.6 µM (agonist) | 8.3 µM (agonist) | 1.75 µM (agonist) |  | 5.51 µM (agonist) |  |  |  |  | 
6 | CC(C)C[C@H](NC(=O)[C@H](CCCCN)NC(=O)[C@H](CCCNC(=N)N)NC(=O)[C@H](C)NC(=O)[C@H](Cc1ccc(O)cc1)NC(=O)[C@@H]1CSSC[C@H](NC(=O)[C@H](Cc2ccc(O)cc2)NC(=O)[C@H](C)NC(=O)[C@@H](NC(=O)[C@H](C)NC(=O)[C@H](C)NC(=O)[C@@H]2CCCN2C(=O)[C@@H](N)CC(=O)O)[C@@H](C)O)C(=O)N[C@@H](CCCNC(=N)N)C(=O)N[C@@H](Cc2ccccc2)C(=O)N[C@H](Cc2ccccc2)C(=O)N[C@@H](CC(N)=O)C(=O)N[C@@H](C)C(=O)N[C@@H](Cc2ccccc2)C(=O)N1)C(=O)O (stereo in doubt; 4) |  | 2.22 µM (agonist) | 3.7 µM (agonist) | 0.12 µM (agonist) |  | 13.7 µM (agonist) |  |  |  |  | 
7 | CC(C)C[C@H](NC(=O)[C@H](CCCCN)NC(=O)[C@H](CCCNC(=N)N)NC(=O)[C@H](C)NC(=O)[C@H](Cc1ccc(O)cc1)NC(=O)[C@@H]1CSSC[C@H](NC(=O)[C@H](Cc2ccc(O)cc2)NC(=O)[C@H](C)NC(=O)[C@@H](NC(=O)[C@H](C)NC(=O)[C@H](C)NC(=O)[C@@H]2CCCN2C(=O)[C@@H](N)CC(=O)O)[C@@H](C)O)C(=O)N[C@@H](CCCNC(=N)N)C(=O)N[C@@H](Cc2ccccc2)C(=O)N[C@H](Cc2ccccc2)C(=O)N[C@@H](CC(N)=O)C(=O)N[C@@H](C)C(=O)N[C@@H](Cc2ccccc2)C(=O)N1)C(=O)O (stereo in doubt; 1) |  | > 100 µM (agonist) |  | 0.96 µM (agonist) |  |  |  |  | 6.92 | 6.15 | 
8 | CC(C)C[C@H](NC(=O)[C@H](CCCCN)NC(=O)[C@H](CCCNC(=N)N)NC(=O)[C@H](C)NC(=O)[C@H](Cc1ccc(O)cc1)NC(=O)[C@@H]1CSSC[C@H](NC(=O)[C@H](Cc2ccc(O)cc2)NC(=O)[C@H](C)NC(=O)[C@@H](NC(=O)[C@H](C)NC(=O)[C@H](C)NC(=O)[C@@H]2CCCN2C(=O)[C@@H](N)CC(=O)O)[C@@H](C)O)C(=O)N[C@@H](CCCNC(=N)N)C(=O)N[C@H](Cc2ccccc2)C(=O)N[C@@H](Cc2ccccc2)C(=O)N[C@@H](CC(N)=O)C(=O)N[C@@H](C)C(=O)N[C@@H](Cc2ccccc2)C(=O)N1)C(=O)O | 50% | 1.41 µM (agonist) |  | 0.093 µM (agonist) |  |  |  |  | 6.56 | 6.14 | 75%
